# According to ChEMBL document CHEMBL4033786, “Discovery of Novel 1-Cyclopentenyl-3-phenylureas as Selective, Brain Penetrant, and Orally Bioavailable CXCR2 Antagonists” (J Med Chem, 2018):
# How the values were obtained:
# Mus musculus = assay: Antiinflammatory activity in C57Bl/6 mouse air pouch model assessed as inhibition of carrageenan-induced neutrophil infiltration administered po bid starting from day 3 post air reinflation at 4 hrs post carrageenan induction measured on day 6 post last dose; format: functional, organism-based
# In short: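 Male C57Bl/6 mice aged 6–8 weeks received 5 mL air dorsally under pentobarbital on day 0, with 2.5 mL re-inflations on days 3 and 6. Oral dosing of vehicle or 1, 3 or 10 mg/kg BID ran from day 3; on day 6 dosing preceded re-inflation and 1 mL 2% carrageenan. At 4 h the pouch was lavaged with 4 mL PBS, and neutrophils were counted on Giemsa-stained cytospins as % of vehicle. One-way ANOVA with Bonferroni.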
# [1] = target: T1, C-X-C chemokine receptor type 2 (Homo sapiens, UniProt P25025); assay: Antagonist activity at TEV protease cleavage site linked GAL4-VP16-fused recombinant human CXCR2 expressed in cells assessed as inhibition of […] human CXCL1-stimulated beta-arrestin recruitment by CCF4-AM-fluorescence based FRET assay; format: cell-based; conditions: read-out: IC50
# T1 sequence (P25025 whole entry): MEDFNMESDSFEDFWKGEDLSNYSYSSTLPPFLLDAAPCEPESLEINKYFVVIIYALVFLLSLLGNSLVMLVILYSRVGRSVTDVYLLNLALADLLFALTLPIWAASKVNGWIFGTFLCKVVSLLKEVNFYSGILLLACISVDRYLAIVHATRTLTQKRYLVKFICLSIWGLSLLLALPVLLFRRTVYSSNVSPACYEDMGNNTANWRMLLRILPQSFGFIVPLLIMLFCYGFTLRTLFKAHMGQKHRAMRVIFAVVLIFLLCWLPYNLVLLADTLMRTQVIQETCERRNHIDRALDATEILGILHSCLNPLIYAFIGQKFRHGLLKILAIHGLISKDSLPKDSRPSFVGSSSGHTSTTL
# In short: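 Stable cell line expressing recombinant human CXCR2 linked to a TEV site and Gal4-VP16. Cells were starved 24 h at 37 °C, 5% CO2, then resuspended at ~200,000 cells/mL. They were given compound in DMSO (concentration-response), stimulated with 80 nM hCXCL1 and incubated overnight at 37 °C. CCF4-AM substrate was then added for 2 h at RT in the dark.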
# [2] = Passive permeability in MDCK2-MDR1 cells transduced with BacMam2-BCRP at 3 uM after 90 mins by Transwell assay; format: ADME, cell-based, Canis lupus familiaris, MDCK-MDR1; conditions: dog; read-out: permeability
# In short: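 MDCKII-MDR1 cells transduced with BacMam2-BCRP and grown in Transwells. Compound at 3 μM, in duplicate, was incubated 90 min A→B (and B→A) with and without GF120918 (5 μM, dual P-gp/BCRP inhibitor). Passive permeability (Pexact, nm/s) was calculated by an equation from earlier work. The permeability ratio is A→B permeability with GF120918 over A→B permeability without it.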
# [3] = Fraction unbound in Han-Wistar SOA rat model brain at 2 mg/kg administered via oral gavage by UPLC/MS/MS analysis; format: ADME, organism-based
# Brain = assay: Dose normalized AUC (0 to 7 hrs) in Han-Wistar SOA rat model brain at 2 mg/kg administered via oral gavage by UPLC/MS/MS analysis; format: ADME, organism-based; conditions: in vivo
# In short: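 Male Han-Wistar rats were given 2 mg/kg by oral gavage as a suspension in DMSO:1% methylcellulose (1:99). Blood (cardiac puncture, EDTA-K2, under isoflurane) and brains were collected at 0.25–7 h. Brain was homogenised in 3-fold PBS, samples were protein-precipitated and quantified by UPLC/MS/MS.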
# [4] = Ratio of brain dose normalized AUC (0 to 7 hrs) to […] dose normalized AUC (0 to 7 hrs), Kp of the compound in Han-Wistar SOA rat model at 2 mg/kg administered via oral gavage by UPLC/MS/MS analysis; format: ADME, organism-based
# In short: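 Male Han-Wistar rats given a single 2 mg/kg oral gavage as a suspension in DMSO:1% methylcellulose (1:99). Blood was taken by cardiac puncture under isoflurane at 0.25–7 h, diluted 1:3 with water, and brains were homogenized in 3-fold PBS. Samples were extracted by acetonitrile protein precipitation and quantified by UPLC/MS/MS. Kp = brain DNAUC0-7h/blood DNAUC0-7h; Kp,uu = Kp×Fu,br/Fu,bl.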
# Rattus norvegicus = assay: Dose normalized AUC (0 to infinity) in Wistar rat at 0.98 mg/kg, iv measured up to 4 hrs post dose; format: ADME, organism-based; conditions: in vivo
# [5] = Cmax in Wistar rat at 2.41 mg/kg, po measured up to 4 hrs post dose; format: ADME, organism-based; design: dose 2.41 mg/kg, route oral; conditions: in vivo
# [6] = Oral bioavailability in Wistar rat at 2.41 mg/kg measured up to 4 hrs after dose; format: ADME, organism-based; conditions: in vivo
# [7] = Volume of distribution at steady state in dog at 0.85 mg/kg, iv measured up to 4 hrs post dose; format: ADME, organism-based, Canis lupus familiaris; conditions: in vivo, read-out: Vdss
# [8] = Elimination half life in dog at 0.85 mg/kg, iv measured up to 4 hrs post dose; format: ADME, organism-based, Canis lupus familiaris; conditions: in vivo, read-out: beta t1/2 (converted)
# [9] = target: C-C chemokine receptor type 3 (Homo sapiens, UniProt P51677); assay: Agonist activity at CCR3 (unknown origin)
# Chain of C-C chemokine receptor type 3 (P51677 whole entry): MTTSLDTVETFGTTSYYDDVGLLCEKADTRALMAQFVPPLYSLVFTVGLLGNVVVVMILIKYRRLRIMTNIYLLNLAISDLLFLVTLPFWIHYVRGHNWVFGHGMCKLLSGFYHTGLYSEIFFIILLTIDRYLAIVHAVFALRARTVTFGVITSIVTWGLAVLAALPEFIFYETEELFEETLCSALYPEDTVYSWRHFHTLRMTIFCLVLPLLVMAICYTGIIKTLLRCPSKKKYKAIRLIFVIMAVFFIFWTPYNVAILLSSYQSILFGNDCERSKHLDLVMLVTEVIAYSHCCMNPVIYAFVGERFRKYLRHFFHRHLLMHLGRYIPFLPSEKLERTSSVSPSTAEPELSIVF
# In short: (§1)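 β-arrestin assays run in both agonist and antagonist modes across a panel of 18 CXC and CC chemokine receptors.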
# [10] = target: T2, C-C chemokine receptor type 4 (Homo sapiens, UniProt P51679); assay: Agonist activity at CCR4 (unknown origin); in short: as §1
# T2 sequence (P51679 whole entry): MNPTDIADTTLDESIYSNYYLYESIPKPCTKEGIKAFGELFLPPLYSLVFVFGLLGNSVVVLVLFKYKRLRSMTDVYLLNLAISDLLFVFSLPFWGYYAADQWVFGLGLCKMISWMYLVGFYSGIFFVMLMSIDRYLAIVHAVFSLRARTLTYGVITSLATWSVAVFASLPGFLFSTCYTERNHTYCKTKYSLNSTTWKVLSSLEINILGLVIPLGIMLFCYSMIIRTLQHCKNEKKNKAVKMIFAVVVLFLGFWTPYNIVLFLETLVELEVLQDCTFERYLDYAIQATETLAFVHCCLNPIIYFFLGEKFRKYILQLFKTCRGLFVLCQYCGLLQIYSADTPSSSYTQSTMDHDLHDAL
# [11] = target: C-C chemokine receptor type 7 (Homo sapiens, UniProt P32248); assay: Agonist activity at CCR7 (unknown origin); in short: as §1
# Chain of C-C chemokine receptor type 7 (P32248 whole entry): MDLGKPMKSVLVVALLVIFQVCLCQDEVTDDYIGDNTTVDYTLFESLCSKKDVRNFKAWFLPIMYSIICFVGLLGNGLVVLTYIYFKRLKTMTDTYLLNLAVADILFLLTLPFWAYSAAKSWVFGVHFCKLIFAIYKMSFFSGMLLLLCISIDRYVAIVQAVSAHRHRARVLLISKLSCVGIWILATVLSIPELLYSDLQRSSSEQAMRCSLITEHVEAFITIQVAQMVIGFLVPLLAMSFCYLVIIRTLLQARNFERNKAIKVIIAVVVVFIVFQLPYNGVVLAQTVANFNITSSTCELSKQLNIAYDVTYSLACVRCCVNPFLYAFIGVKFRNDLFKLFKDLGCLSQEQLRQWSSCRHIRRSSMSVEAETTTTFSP
# [12] = target: T3, C-X-C chemokine receptor type 1 (Homo sapiens, UniProt P25024); assay: Agonist activity at CXCR1 (unknown origin)
# T3 sequence (P25024 whole entry): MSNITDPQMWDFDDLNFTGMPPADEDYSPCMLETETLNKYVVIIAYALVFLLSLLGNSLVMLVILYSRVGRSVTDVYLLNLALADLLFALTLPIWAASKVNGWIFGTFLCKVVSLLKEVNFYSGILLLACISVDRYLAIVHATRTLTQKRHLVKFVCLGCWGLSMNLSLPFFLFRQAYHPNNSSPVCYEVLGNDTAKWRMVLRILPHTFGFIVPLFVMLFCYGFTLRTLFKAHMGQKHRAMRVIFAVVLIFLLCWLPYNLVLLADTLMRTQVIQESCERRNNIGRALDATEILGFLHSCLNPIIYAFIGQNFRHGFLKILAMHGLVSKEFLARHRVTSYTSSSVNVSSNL
# In short: (§2)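 Part of an 18-receptor CXC/CC chemokine receptor panel, each receptor run in β-arrestin recruitment assays in both agonist and antagonist modes.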
# [13] = target: C-X-C chemokine receptor type 4 (Homo sapiens, UniProt P61073); assay: Agonist activity at CXCR4 (unknown origin); in short: as §1
# Chain of C-X-C chemokine receptor type 4 (P61073 whole entry): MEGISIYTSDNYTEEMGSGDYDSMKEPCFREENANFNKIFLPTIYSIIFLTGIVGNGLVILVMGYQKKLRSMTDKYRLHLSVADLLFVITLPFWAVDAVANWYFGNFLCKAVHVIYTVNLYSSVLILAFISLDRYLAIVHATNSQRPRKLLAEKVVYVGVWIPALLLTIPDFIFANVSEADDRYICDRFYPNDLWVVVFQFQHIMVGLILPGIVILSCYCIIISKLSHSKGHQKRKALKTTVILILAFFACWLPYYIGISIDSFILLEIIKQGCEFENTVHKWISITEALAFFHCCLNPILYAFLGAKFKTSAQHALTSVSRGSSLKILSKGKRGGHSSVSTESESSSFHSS
# [14] = target: C-C chemokine receptor type 2 (Homo sapiens, UniProt P41597); assay: Antagonist activity at CCR2 (unknown origin); in short: as §1
# Chain of C-C chemokine receptor type 2 (P41597 whole entry): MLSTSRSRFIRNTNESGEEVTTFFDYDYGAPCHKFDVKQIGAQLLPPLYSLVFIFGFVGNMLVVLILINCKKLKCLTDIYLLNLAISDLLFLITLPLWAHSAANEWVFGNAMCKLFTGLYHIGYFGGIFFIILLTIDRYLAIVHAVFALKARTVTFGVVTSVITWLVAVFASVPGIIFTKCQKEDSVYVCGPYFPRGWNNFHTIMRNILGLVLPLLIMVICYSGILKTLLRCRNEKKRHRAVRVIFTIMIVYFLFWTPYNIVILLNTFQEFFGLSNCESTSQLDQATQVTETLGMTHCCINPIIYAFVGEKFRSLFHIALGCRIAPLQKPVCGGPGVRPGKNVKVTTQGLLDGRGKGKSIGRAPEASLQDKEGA
# [15] = target: T2, C-C chemokine receptor type 4; assay: Antagonist activity at CCR4 (unknown origin); in short: as §1
# [16] = target: C-C chemokine receptor type 8 (Homo sapiens, UniProt P51685); assay: Antagonist activity at CCR8 (unknown origin); in short: as §1
# Chain of C-C chemokine receptor type 8 (P51685 whole entry): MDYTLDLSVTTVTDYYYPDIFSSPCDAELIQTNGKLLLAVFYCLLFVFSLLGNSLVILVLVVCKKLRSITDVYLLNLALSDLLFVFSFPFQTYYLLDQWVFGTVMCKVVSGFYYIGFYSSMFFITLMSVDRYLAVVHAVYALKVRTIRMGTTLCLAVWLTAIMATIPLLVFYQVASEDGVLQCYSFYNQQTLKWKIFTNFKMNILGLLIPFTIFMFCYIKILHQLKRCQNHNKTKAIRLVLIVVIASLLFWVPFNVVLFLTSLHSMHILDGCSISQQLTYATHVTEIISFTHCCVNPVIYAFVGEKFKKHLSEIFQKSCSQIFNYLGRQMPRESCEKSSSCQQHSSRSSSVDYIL
# Chemerin-like receptor 1 = Chemerin-like receptor 1 (Homo sapiens, UniProt Q99788); assay: Antagonist activity at CMKLR1 (unknown origin); in short: as §1
# Chain of Chemerin-like receptor 1 (Q99788 whole entry): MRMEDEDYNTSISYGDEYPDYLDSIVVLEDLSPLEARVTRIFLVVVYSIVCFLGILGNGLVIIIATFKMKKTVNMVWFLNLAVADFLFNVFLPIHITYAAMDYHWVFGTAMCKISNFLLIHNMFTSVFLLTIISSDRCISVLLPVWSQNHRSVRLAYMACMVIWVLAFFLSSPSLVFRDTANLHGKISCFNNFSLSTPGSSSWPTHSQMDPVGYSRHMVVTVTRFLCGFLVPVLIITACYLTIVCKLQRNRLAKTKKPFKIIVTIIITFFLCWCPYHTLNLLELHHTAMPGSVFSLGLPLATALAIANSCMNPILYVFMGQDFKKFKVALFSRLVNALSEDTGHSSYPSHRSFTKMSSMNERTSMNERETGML
# [17] = target: CX3C chemokine receptor 1 (Homo sapiens, UniProt P49238); assay: Antagonist activity at CX3CR1 (unknown origin); in short: as §1
# Chain of CX3C chemokine receptor 1 (P49238 whole entry): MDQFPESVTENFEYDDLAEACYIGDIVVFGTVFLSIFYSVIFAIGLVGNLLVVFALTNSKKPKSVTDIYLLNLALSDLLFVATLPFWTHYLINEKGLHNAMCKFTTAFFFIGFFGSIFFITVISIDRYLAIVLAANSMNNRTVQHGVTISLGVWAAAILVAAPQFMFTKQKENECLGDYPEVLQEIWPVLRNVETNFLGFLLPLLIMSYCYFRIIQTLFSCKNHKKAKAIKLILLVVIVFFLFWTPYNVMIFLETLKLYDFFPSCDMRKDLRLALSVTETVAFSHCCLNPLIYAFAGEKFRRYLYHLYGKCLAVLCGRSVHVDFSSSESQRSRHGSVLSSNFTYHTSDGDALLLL
# [18] = target: T3, C-X-C chemokine receptor type 1; assay: Antagonist activity at CXCR1 (unknown origin); in short: as §2
# [19] = target: C-X-C chemokine receptor type 5 (Homo sapiens, UniProt P32302); assay: Antagonist activity at CXCR5 (unknown origin); in short: as §1
# Chain of C-X-C chemokine receptor type 5 (P32302 whole entry): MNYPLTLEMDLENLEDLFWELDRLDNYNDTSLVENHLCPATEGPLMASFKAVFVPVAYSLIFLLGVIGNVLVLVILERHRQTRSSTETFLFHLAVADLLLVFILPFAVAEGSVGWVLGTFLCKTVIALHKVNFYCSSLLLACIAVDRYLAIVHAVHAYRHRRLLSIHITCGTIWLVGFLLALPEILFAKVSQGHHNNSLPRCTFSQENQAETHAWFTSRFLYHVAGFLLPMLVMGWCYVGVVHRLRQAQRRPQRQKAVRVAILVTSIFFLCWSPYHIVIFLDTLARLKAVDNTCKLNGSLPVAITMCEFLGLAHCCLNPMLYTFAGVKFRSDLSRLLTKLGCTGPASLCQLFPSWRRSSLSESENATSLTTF
# [20] = target: C-X-C chemokine receptor type 6 (Homo sapiens, UniProt O00574); assay: Antagonist activity at CXCR6 (unknown origin); in short: as §1
# Chain of C-X-C chemokine receptor type 6 (O00574 whole entry): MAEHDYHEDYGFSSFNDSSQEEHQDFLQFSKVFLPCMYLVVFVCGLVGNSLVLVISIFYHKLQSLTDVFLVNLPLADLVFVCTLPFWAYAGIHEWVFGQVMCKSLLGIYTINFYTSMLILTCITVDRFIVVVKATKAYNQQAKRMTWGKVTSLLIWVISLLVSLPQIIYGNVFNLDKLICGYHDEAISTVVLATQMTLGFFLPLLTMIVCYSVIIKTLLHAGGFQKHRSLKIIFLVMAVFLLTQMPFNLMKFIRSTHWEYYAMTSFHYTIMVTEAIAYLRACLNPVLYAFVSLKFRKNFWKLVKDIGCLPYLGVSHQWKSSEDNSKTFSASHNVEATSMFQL
# [21] = Intrinsic clearance in human hepatocytes; format: ADME, cell-based, Hepatocyte
structure (smiles),measurement,setting,value
CC1=CCC[C@H]1NC(=O)Nc1ccc(Cl)c(S(=O)(=O)[C@@]2(C)CCOC2)c1O,inhibition,Mus musculus,Dose-dependent effect
same,IC50,[1],0.0052 µM
same,"Papp at 1.5 h, 3 µM",[2],25.4 ×10⁻⁶ cm/s
same,fraction unbound,[3],0.123
same,AUC/dose,Brain,87.7 ng·h/g/mg/kg
same,Kp,[4],0.14
same,AUC/dose,Rattus norvegicus,1829 ng·h/mL/mg/kg
same,Cmax,[5],452 ng/mL
same,bioavailability,[6],47%
same,Vd,[7],0.88 L/kg
same,half-life,[8],3.6 h
same,EC50,[9],> 10 µM
same,EC50,[10],> 10 µM
same,EC50,[11],> 10 µM
same,EC50,[12],> 10 µM
same,EC50,[13],> 10 µM
same,IC50,[14],> 10 µM
same,IC50,[15],> 10 µM
same,IC50,[16],> 10 µM
same,IC50,Chemerin-like receptor 1,> 10 µM
same,IC50,[17],> 10 µM
same,IC50,[18],3.8 µM
same,IC50,[19],> 10 µM
same,IC50,[20],> 10 µM
same,CLH,[21],0.79 mL/min/g
